Assay results taken from ChEMBL document CHEMBL1926614, “Substituted thiazoles V. synthesis and antitumor activity of novel thiazolo[2,3-b]quinazoline and pyrido[4,3-d]thiazolo[3,2-a]pyrimidine analogues” (2012).
Active and inactive are the calls of the source. The rule behind the calls is not given here.

Columns and labels:
Type in all cases: functional
HCT-116 = assay: Growth inhibition of human HCT116 cells at 10 uM after 48 hrs by coulter counting
Procedure, shortened: (§1)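 Single-dose primary screen across the full NCI 60-cell-line panel. Stocks were made in DMSO and diluted in PBS to a final DMSO below 1%. Cultures at 6 × 10⁴ cells/ml were run in duplicate wells alongside PBS/DMSO vehicle controls at 37 °C in humidified 5% CO₂. Data were expressed as percent growth of treated cells.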

EKVX = assay: Growth inhibition of human EKVX cells at 10 uM after 48 hrs by coulter counting; conditions: read-out: GI; procedure, shortened: as §1
SK-MEL-28 = assay: Growth inhibition of human SK-MEL-28 cells at 10 uM after 48 hrs by coulter counting; conditions: SK-MEL-28, 48 h, read-out: GI; procedure, shortened: as §1
NCI-H226 = assay: Growth inhibition of human NCI-H226 cells at 10 uM after 48 hrs by coulter counting; conditions: NCI-H226, 48 h, read-out: GI; procedure, shortened: as §1
SR = assay: Growth inhibition of human SR cells at 10 uM after 48 hrs by coulter counting
Procedure, shortened: (§2)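 Single-dose screen in the NCI 60 human tumor cell line panel (nine subpanels). Compounds dissolved in DMSO and diluted in phosphate buffered saline, keeping final DMSO below 1%. Added in duplicate wells to cells at 6 × 10⁴ cells/ml. Controls held PBS and DMSO at matching dilutions. Incubated at 37 °C, humidified, 5% CO₂. Reported as percent growth of treated cells.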

MDA-MB-435 = assay: Growth inhibition of human MDA-MB-435 cells at 10 uM after 48 hrs by coulter counting; procedure, shortened: as §1
NCI-H460 = assay: Growth inhibition of human NCI-H460 cells at 10 uM after 48 hrs by coulter counting; procedure, shortened: as §1
U-251 = assay: Growth inhibition of human U251 cells at 10 uM after 48 hrs by coulter counting; conditions: for inhibition of growth at 10 µM: U-251, 48 h, read-out: GI; procedure, shortened: as §2
NCI-H522 = assay: Growth inhibition of human NCI-H522 cells at 10 uM after 48 hrs by coulter counting; conditions: NCI-H522, 48 h, read-out: GI; procedure, shortened: as §1
[1] = Growth inhibition of human NCI-322M cells at 10 uM after 48 hrs by coulter counting; conditions: read-out: GI; procedure, shortened: as §1
A498 = assay: Growth inhibition of human A498 cells at 10 uM after 48 hrs by coulter counting; conditions: A498, 48 h, read-out: GI; procedure, shortened: as §1
786-0 = assay: Growth inhibition of human 786-0 cells at 10 uM after 48 hrs by coulter counting; conditions: 786-0, 48 h, read-out: GI; procedure, shortened: as §1
[2] = Cytotoxicity against human breast cancer cells after 48 hrs by coulter counting; conditions: Cancer cell lines; for CC50: read-out: LC50 (the source's name)
Procedure, shortened: (§3)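 NCI 60-cell-line panel covering nine tumour subpanels, tested over a 5-log dose range. Compounds were dissolved in DMSO and diluted in phosphate-buffered saline to a final DMSO below 1%. Wells held 6 × 10⁴ cells/ml and were run in duplicate. Controls contained PBS and DMSO at matching dilutions. Incubation was at 37 °C in humidified 5% CO₂. GI₅₀, TGI and LC₅₀ were reported.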

SK-MEL-5 = assay: Growth inhibition of human SK-MEL-5 cells at 10 uM after 48 hrs by coulter counting; conditions: SK-MEL-5, 48 h, read-out: GI; procedure, shortened: as §1
NCI/ADR-RES = assay: Growth inhibition of human NCI/ADR-RES cells at 10 uM after 48 hrs by coulter counting; conditions: for inhibition of growth at 10 µM: read-out: GI; procedure, shortened: as §1
[3] = Cytotoxicity against human leukemia cells after 48 hrs by coulter counting; conditions: Leukemia cell; for CC50: read-out: LC50 (the source's name); procedure, shortened: as §3
[4] = Cytotoxicity against human ovarian cancer cells after 48 hrs by coulter counting; conditions: Cancer cell lines; for CC50: read-out: LC50 (the source's name); procedure, shortened: as §3

## CCN1CC2=C(N=C3SC=CN3C2c2ccc(OC)cc2)/C(=C/c2ccc(OC)cc2)C1 (centres undefined)
HCT-116
  growth inhibition (GI): Active
EKVX
  inhibition of growth at 10 µM: 51.9%
SK-MEL-28
  inhibition of growth at 10 µM: 10.9%
NCI-H226
  inhibition of growth at 10 µM: 88%
SR
  growth inhibition (GI): Active
MDA-MB-435
  growth inhibition (GI): Active
NCI-H460
  growth inhibition (GI): Active
U-251
  growth inhibition (GI): Active
NCI-H522
  inhibition of growth at 10 µM: 52.3%
[1]
  inhibition of growth at 10 µM: 29%
A498
  inhibition of growth at 10 µM: 11.1%
786-0
  inhibition of growth at 10 µM: 53.2%
[2]
  GI50: 2.5 µM
  TGI: 8 µM
  CC50: 73.4 µM
SK-MEL-5
  inhibition of growth at 10 µM: 74.4%
NCI/ADR-RES
  inhibition of growth at 10 µM: 76.9%
[3]
  GI50: 2.7 µM
  TGI: 81.6 µM
  CC50: > 100 µM
[4]
  GI50: 2.8 µM
  TGI: 22.5 µM
  CC50: 74.7 µM

## CCN1CC2=C(N=C3SC=CN3C2c2ccc(OC)c(OC)c2)/C(=C/c2ccc(OC)c(OC)c2)C1 (centres undefined)
HCT-116
  growth inhibition (GI): Active
EKVX
  inhibition of growth at 10 µM: 27.1%
SK-MEL-28
  inhibition of growth at 10 µM: 61.3%
NCI-H226
  inhibition of growth at 10 µM: 53.2%
SR
  growth inhibition (GI): Active
MDA-MB-435
  growth inhibition (GI): Active
NCI-H460
  growth inhibition (GI): Active
U-251
  inhibition of growth at 10 µM: 90%
NCI-H522
  inhibition of growth at 10 µM: 46.1%
[1]
  inhibition of growth at 10 µM: 19.1%
A498
  inhibition of growth at 10 µM: 18.4%
786-0
  inhibition of growth at 10 µM: > 10%
[2]
  GI50: 19.3 µM
  TGI: 43.9 µM
  CC50: 74.7 µM
SK-MEL-5
  inhibition of growth at 10 µM: 60.9%
NCI/ADR-RES
  inhibition of growth at 10 µM: 91.2%
[3]
  GI50: 2.6 µM
  TGI: 30.7 µM
  CC50: > 100 µM
[4]
  GI50: 3.2 µM
  TGI: 48.9 µM
  CC50: 90.5 µM

## CCN1CC2=C(N=C3SC=C(C)N3C2c2ccc(OC)c(OC)c2)/C(=C/c2ccc(OC)c(OC)c2)C1 (centres undefined)
HCT-116
  growth inhibition (GI): Active
EKVX
  inhibition of growth at 10 µM: 37.5%
SK-MEL-28
  inhibition of growth at 10 µM: 96.5%
NCI-H226
  inhibition of growth at 10 µM: 98.2%
SR
  growth inhibition (GI): Active
MDA-MB-435
  growth inhibition (GI): Active
NCI-H460
  growth inhibition (GI): Active
U-251
  inhibition of growth at 10 µM: 97.9%
NCI-H522
  inhibition of growth at 10 µM: 61.7%
[1]
  inhibition of growth at 10 µM: 63.6%
A498
  inhibition of growth at 10 µM: 53.8%
786-0
  inhibition of growth at 10 µM: 69.9%
[2]
  GI50: 5.7 µM
  TGI: 49.5 µM
  CC50: 68.2 µM
SK-MEL-5
  inhibition of growth at 10 µM: 87.2%
NCI/ADR-RES
  growth inhibition (GI): Active
[3]
  GI50: 4 µM
  TGI: 81.9 µM
  CC50: > 100 µM
[4]
  GI50: 3.8 µM
  TGI: 49.7 µM
  CC50: > 100 µM
